Results pooled from the literature.
Each line is one published result; the experiments were not run side by side.
SPHK2: Sphingosine kinase 2 (SPHK2, Homo sapiens, UniProt Q9NRA0)
XDH: Xanthine dehydrogenase/oxidase (XDH, Bos taurus, UniProt P80457)
SIRT1: NAD-dependent protein deacetylase sirtuin-1 (SIRT1, Homo sapiens, UniProt Q96EB6)
SLC7A5: Large neutral amino acids transporter small subunit 1 (SLC7A5, Homo sapiens, UniProt Q01650)

Compound | target | assay | setting | inhibition [%]
[H]/N=C(/N)N1CCC[C@H]1c1nc(-c2ccc(OCCC=CCCC)c(C(F)(F)F)c2)no1 | SPHK2 | enzyme activity, inhibitor, radiometric | 0.3 µM | 56
CS(=O)(=O)Nc1cccc(-c2csc(NC(=O)CSc3nc4nccnc4c(=O)n3CCc3ccccc3)n2)c1 | SPHK2 | enzyme activity, inhibitor | 10 µM | -12
O=C(O)c1ccc(O)c(O)c1 | XDH | enzyme activity, inhibitor, absorbance | 200 µg/mL | 20.8
CCCCCCCCCCCCNC(=S)NCCCC[C@H](NC(=O)OCc1ccccc1)C(=O)N[C@@H](Cc1c[nH]c2ccccc12)C(=O)N[C@@H](CCCCNC(=N)N)C(N)=O | SIRT1 | enzyme activity, inhibitor | 1 µM | 76
CCCc1ccc(CCc2ccc(-c3noc([C@@H]4CCCN4C(=N)N)n3)cc2C(F)(F)F)cc1 | SPHK2 | enzyme activity, inhibitor, radiometric | 0.3 µM | 65
O=C1CC(CCc2ccccc2)Oc2c(Br)cc(Cl)cc21 (centres unmarked) | SIRT1 | enzyme activity, inhibitor, fluorescence | 200 µM | 6.9
O=C(O)c1ccc(O)cc1 | XDH | enzyme activity, inhibitor, absorbance | 100 µg/mL | 14.7
CCc1ccc(CCc2ccc(-c3noc([C@@H]4CCCN4C(=N)N)n3)cc2C(F)(F)F)cc1 | SPHK2 | enzyme activity, inhibitor, radiometric | 0.3 µM | 63
Oc1ncnc2[nH]ncc12 | XDH | enzyme activity, inhibitor, absorbance | 25 µg/mL | 97
CCCC1CC(=O)c2cc(Cl)cc(Br)c2O1 (centres unmarked) | SIRT1 | enzyme activity, inhibitor, fluorescence | 200 µM | 6.4
O=C1CC(CCNC(=S)NCCCC[C@H](NS(=O)(=O)c2cccc(F)c2)C(=O)N[C@@H](Cc2c[nH]c3ccccc23)C(=O)NC2CCC2)=NO1 | SIRT1 | enzyme activity, inhibitor | 10 µM | 22
N=C(N)N1CCC[C@H]1c1nc(-c2ccc(CCC3CC3)c(C(F)(F)F)c2)no1 | SPHK2 | enzyme activity, inhibitor, radiometric | 0.3 µM | 32
CCCCCCCCCCCCNC(=S)NCCCC[C@H](NC(=O)OCc1ccccc1)C(=O)N[C@@H](Cc1c[nH]c2ccccc12)C(=O)N[C@@H](CC(N)=O)C(N)=O | SIRT1 | enzyme activity, inhibitor | 10 µM | 29
N[C@@H](CO)C(=O)O | SLC7A5 | transporter uptake, inhibitor, radiometric | 200 µM | -1
OCCc1ccc(O)cc1 | XDH | enzyme activity, inhibitor, absorbance | 100 µg/mL | 7.9
CNC(=O)c1cc(Oc2ccc(NC(=O)Nc3ccc(Cl)c(C(F)(F)F)c3)cc2)ccn1 | Platelet-derived growth factor receptor alpha (PDGFRA, Homo sapiens, UniProt P16234) | enzyme activity, inhibitor | 10 µM | 95
CCCCCCCCCCCCCC(=O)NCCCC[C@H](NS(C)(=O)=O)C(=O)N[C@H](C)C(=O)N[C@@H](CCCNC(=N)N)C(N)=O | SIRT1 | enzyme activity, inhibitor | 10 µM | 23
NC(CCCNC(=O)c1ccccc1)C(=O)O (centres unmarked) | SLC7A5 | transporter uptake, inhibitor, radiometric | 200 µM | 54
O=Cc1c[nH]c2ccccc12 | XDH | enzyme activity, inhibitor, absorbance | 200 µg/mL | 13.1
[H]/N=C(\N)N1CCC[C@H]1c1nc(-c2ccc(OCC=CCCCC)c(C(F)(F)F)c2)no1 | SPHK2 | enzyme activity, inhibitor, radiometric | 0.3 µM | 48
O=C(NC1CCC1)[C@H](Cc1c[nH]c2ccccc12)NC(=O)[C@H](CCCCNC(=S)NCCc1nnn[nH]1)NS(=O)(=O)c1cccc(F)c1 | SIRT1 | enzyme activity, inhibitor | 1 µM | 7
N=C(N)N1CCC[C@H]1c1nc(-c2ccc(CCC3CCCCC3)c(C(F)(F)F)c2)no1 | SPHK2 | enzyme activity, inhibitor, radiometric | 0.3 µM | 71
CC(C)(C)C(=O)OCOP(=O)(Cc1ccccc1CP(=O)(OCOC(=O)C(C)(C)C)OCOC(=O)C(C)(C)C)OCOC(=O)C(C)(C)C | Signal transducer and activator of transcription 5B, SH2 (STAT5B, Homo sapiens, UniProt P51692) | ligand displacement, FP | 100 µM | -1
CCCCCCCCCCCCNC(=S)NCCCC[C@H](NC(=O)C1CCCCC1)C(=O)N[C@H](C)C(=O)N[C@@H](CCCNC(=N)N)C(N)=O | SIRT1 | enzyme activity, inhibitor | 1 µM | 44

Compound | target | assay | setting | inhibition [%]
CCCCCC1CCc2cc(Cl)cc(Br)c2O1 (centres unmarked) | SIRT1 | enzyme activity, inhibitor, fluorescence | 200 µM | -5.2
N[C@@H](Cc1cccc(C(=O)Oc2ccccc2)c1)C(=O)O | SLC7A5 | transporter uptake, inhibitor, radiometric | 200 µM | 85
CCCCCC1CC(=O)c2cc([N+](=O)[O-])ccc2O1 (centres unmarked) | SIRT1 | enzyme activity, inhibitor, fluorescence | 200 µM | 4.7
C[C@@H](NC(=O)[C@H](CCCCNC(=O)C(F)(F)F)NS(C)(=O)=O)C(=O)N[C@@H](CCCNC(=N)N)C(N)=O | SIRT1 | enzyme activity, inhibitor | 100 µM | 14
CCCCCC1CC(O)c2cc(Cl)cc(Br)c2O1 (centres unmarked) | SIRT1 | enzyme activity, inhibitor, fluorescence | 200 µM | -5.5
N=C(N)N1CCC[C@H]1c1nc(-c2ccc(CCC3CCCC3)c(C(F)(F)F)c2)no1 | SPHK2 | enzyme activity, inhibitor, radiometric | 0.3 µM | 25
Ic1cccc2cnccc12 | Alpha-1B adrenergic receptor (Adra1b, Rattus norvegicus, UniProt P15823) | ligand displacement, radioligand | 10 µM | 7
NC(CCNC(=O)c1ccccc1)C(=O)O (centres unmarked) | SLC7A5 | transporter uptake, inhibitor, radiometric | 200 µM | 8.6
CC(C)C1CC(=O)c2cc(Cl)cc(Br)c2O1 (centres unmarked) | SIRT1 | enzyme activity, inhibitor, fluorescence | 200 µM | 2.8
CC(C)CCn1c(SCC(=O)Nc2ccccc2C(F)(F)F)nc2nccnc2c1=O | Phosphatidylinositol 4-kinase beta (PI4KB, Homo sapiens, UniProt Q9UBF8) | enzyme activity, inhibitor | 10 µM | < 20
N[C@@H](CCCCNC(=O)c1ccccc1)C(=O)O | SLC7A5 | transporter uptake, inhibitor, radiometric | 200 µM | 38
O=C(CSc1nc2nccnc2c(=O)n1CCc1ccccc1)Nc1nccs1 | SPHK2 | enzyme activity, inhibitor | 10 µM | 0
CCCCCC1CC(=O)c2cc(OC)ccc2O1 (centres unmarked) | SIRT1 | enzyme activity, inhibitor, fluorescence | 200 µM | 10.3
CCCCCCCCCCCCNC(=S)NCCCC[C@H](NC(=O)OCc1ccccc1)C(=O)N[C@@H](Cc1c[nH]c2ccccc12)C(=O)N[C@@H](CCNC(=N)N)C(N)=O | SIRT1 | enzyme activity, inhibitor | 1 µM | 30
O=C1C=C(c2ccc(O)c(O)c2)CO1 | XDH | enzyme activity, inhibitor, absorbance | 100 µg/mL | 17.2
CCOCCOCCNC(=S)NCCCC[C@H](NS(C)(=O)=O)C(=O)N[C@H](C)C(=O)N[C@@H](CCCNC(=N)N)C(N)=O | SIRT1 | enzyme activity, inhibitor | 100 µM | 12
CCCCCCCC1CC(=O)c2cc(Cl)cc(Br)c2O1 (centres unmarked) | SIRT1 | enzyme activity, inhibitor, fluorescence | 200 µM | 7.5
O=C(NC1CCC1)[C@H](Cc1c[nH]c2ccccc12)NC(=O)[C@H](CCCCNC(=S)NCc1cc(O)no1)NS(=O)(=O)c1cccc(F)c1 | SIRT1 | enzyme activity, inhibitor | 30 µM | 49
OCCc1ccc(O)c(O)c1 | XDH | enzyme activity, inhibitor, absorbance | 100 µg/mL | 7.3
[H]/N=C(\N)N1CCC[C@H]1c1nc(-c2ccc(OCCC=Cc3ccc(C(F)(F)F)cc3)c(C(F)(F)F)c2)no1 | SPHK2 | enzyme activity, inhibitor, radiometric | 0.3 µM | 68
CCCCCCCCCCCCNC(=S)NCCCC[C@H](NC(=O)OCc1ccccc1)C(=O)N[C@@H](CCCCN)C(=O)N[C@@H](CCCNC(=N)N)C(N)=O | SIRT1 | enzyme activity, inhibitor | 1 µM | 25
O=C(CO)c1ccc(O)c(O)c1 | XDH | enzyme activity, inhibitor, absorbance | 200 µg/mL | 43.3
CSSc1ccccc1C(=O)O | Procathepsin L (CTSL, Homo sapiens, UniProt P07711) | enzyme activity, inhibitor, fluorescence | 20 µM | 93
